Screening data from PubChem BioAssay.
Compounds with a hit are over-represented: about 1.2% of the library has one in this group of screens.
CAL PDZ FP-1 – human CAL PDZ-peptide interaction inhibition | 330,000 compounds, 0.02% hits | purified CAL PDZ, TMR-peptide fluorescence polarization, 1 h | inhibition, % at 20 µM | Q9HD26;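 active means highest replicate inhibition of at least 40%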;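 further: plate controls were DMSO neutral control wells for no effect and unlabeled competitor peptide control wells for full effect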
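System: tagged CAL PDZ domain. Schedule: 1 h room-temperature incubation prior to read. Signal: fluorescence polarization (mP). Measure: percent inhibition from loss of millipolarization.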
CAL PDZ FP-2 – inhibitors of human CAL PDZ peptide binding; Q9HD26; inhibition, % at 24.9 µM; purified CAL PDZ, TMR-peptide fluorescence polarization, 1 h; 300,000 compounds, 0.92% hits; AID 602252;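 active means mean inhibition of at least 30% with at least half of replicates also reaching 30%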;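 further: 0% = DMSO neutral control and 100% = excess unlabeled competitor peptide PRC23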
ARNT TACC3 PPI – ARNT/TACC3 interaction disruption | 390,000 compounds, 0.66% hits | AlphaScreen His-ARNT PAS-B/GST-TACC3 binding, luminescence; TACC3 fragment carries E629A point mutation | Q9Y6A5 | inhibition, % at 9.99 µM;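 active means mean inhibition of replicates at least 50% and at least half of replicates each reaching 50%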;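 further: 0% = complete ARNT plus TACC3 wells and 100% = ARNT alone without TACC3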
The depositor's hits bear a star; / = not tested or not shown; + = active, no number.

SMILES	CAL PDZ FP-1	CAL PDZ FP-2	ARNT TACC3 PPI
O=C1CN(C(=O)COc2ccc(F)cc2Br)c2ccccc2N1	-5.0	66.9*	0.5
Cc1ccc(Cl)cc1NC(=O)C[n+]1ccc(Cc2ccc([N+](=O)[O-])cc2)cc1	-1.0	-2.5	50.9*
Cc1ccc(CN2CCSc3ccc(C(=O)NC4CCN(Cc5ccccc5)CC4)cc32)cc1	-1.9	-1.7	-1.0
O=C(COC(=O)c1cccnc1SCC(=O)NCc1ccccc1)NCc1ccccc1	0.7	-2.6	-1.9
Cc1ccccc1-c1nn[nH]n1	0.1	/	-8.0
O=C(COC(=O)c1cccc(O)c1)Nc1nnc(-c2ccccc2)o1	-1.3	-3.4	60.0*
O=C(NCC(F)(F)F)[C@@H]1[C@@H](CO)[C@@H]2Cn3c(cccc3=O)[C@@H]2N1C(=O)c1ccccc1F	/	/	-10.7
COc1cc(/C=N/n2c(-c3cc(C)[nH]n3)n[nH]c2=S)ccc1O	0.0	0.4	-4.8
O=C(C[C@@H]1C[C@@H]2c3cc(NC(=O)CC4CC4)ccc3O[C@@H]2[C@H](CO)O1)NCCc1ccccc1	/	/	0.4
CCN1CCN(C(CNS(=O)(=O)c2ccccc2)c2ccccc2)CC1 (stereo not drawn)	0.2	42.6*	-3.5
COc1ccc(S(=O)(=O)Nc2ccc3c(c2)[C@@H]2C[C@H](CC(=O)NCC4CC4)O[C@@H](CO)[C@@H]2O3)cc1	/	/	1.2
COc1cccc(/C=N/Nc2ccc(C(=O)O)cc2)c1O	-1.3	0.2	-1.0
Cn1c(=O)n(CCc2ccccc2)c(=O)c2c1nc1n2CCCN1Cc1ccccc1	0.0	-3.9	11.1
CN(C)c1cccc(C(=O)NNC(=O)/C=C/c2cccs2)c1	1.2	77.1*	-1.2
COc1cc2c(C(=O)NC3CCCCCC3)cn(C)c(=O)c2cc1OC	-0.6	-2.9	-11.6
CN(C)c1cccc(C(=O)OCC(=O)N(Cc2ccccc2)C2CCS(=O)(=O)C2)c1 (stereo not drawn)	-1.1	0.2	0.9
CC(C)NC(=O)N1C[C@@H]2[C@H](c3ccccc31)[C@H](CO)N2C(=O)c1ccccc1F	/	/	-2.8
O=C(c1cccc(S(=O)(=O)N2CCCCCC2)c1)N1CCN(c2ccccc2F)CC1	-3.3	5.6	23.0
Cc1c2ccccc2cc[n+]1CCCS(=O)(=O)[O-]	-2.3	-1.7	/
CC(C)CN1C(=O)c2ccc(NC(=O)Cc3ccccc3)cc2C1=O	-0.2	74.3*	-1.5
COc1ccc(OC)c(-n2c(-c3cccc(C)c3)n[nH]c2=S)c1	-1.8	1.5	3.8
CCOc1ccc2[nH]c3c(NCC(C)C)ncnc3c2c1	-0.8	80.7*	-1.8
C[C@H](CO)N1C[C@H](C)[C@H](CN(C)Cc2ccc(C(=O)Nc3ccccc3N)cc2)Oc2ccc(NS(=O)(=O)c3ccccc3)cc2C1=O	/	/	0.5
O=C(NCc1ccc2c(c1)OCO2)c1cc(-c2ccccc2)on1	0.5	-0.7	0.9
CCS(=O)(=O)Nc1ccc2c(c1)C(=O)N(C)C[C@@H](OC)[C@@H](C)CN(C(=O)CN(C)C)[C@@H](C)CO2	/	/	-7.1
SMILES	CAL PDZ FP-1	CAL PDZ FP-2	ARNT TACC3 PPI
COCC#Cc1ccc2c(c1)O[C@@H](CN(C)C(=O)NC(C)C)[C@H](C)CN([C@H](C)CO)S2(=O)=O	/	/	-1.3
C[C@H](NC(=O)c1ccco1)C(=O)Nc1nnc(SCc2ccccc2)s1	-0.7	-3.9	-11.8
O=C(C[C@@H]1CC[C@@H](NC(=O)Nc2ccc(F)cc2)[C@H](CO)O1)NCc1cccc(F)c1	/	/	-1.2
CCC(=O)NC(c1ccc(OC)cc1)c1c(O)ccc2ccccc12 (stereo not drawn)	-2.6	-3.6	/
CCOc1ccc(NC(=S)NCCCn2ccnc2)cc1	-2.0	0.1	/
O=C(N/N=C/c1ccc(Cl)c([N+](=O)[O-])c1)c1ccc2c(c1)OCCO2	-1.4	-1.2	6.4
CCOCCCNC(=O)CCCC1=NS(=O)(=O)c2ccccc2N1	-2.9	/	+
COc1cc2[nH]c(=S)nc(NCc3ccc(C)cc3)c2cc1OC	-0.1	-5.5	30.7
COc1ccc(C(=O)NCCC(C)C)cc1S(=O)(=O)N1CCOCC1	-0.5	2.4	-11.3
O=c1ccc(-c2nc3ccccc3n2Cc2ccc(Cl)cc2)c[nH]1	/	41.2*	1.8
CN1c2ccc(-c3cccc(C#N)c3)cc2[C@H]2[C@H](CCN2C(=O)CC2CC2)[C@H]1CO	/	/	-9.0
CC(C)CNC(=S)N(CCN(C)C)Cc1cc2cc3c(cc2[nH]c1=O)OCO3	-0.1	/	-4.7
CC(C)NC(=O)Nc1ccc2c(c1)CC(=O)N([C@@H](C)CO)C[C@H](C)[C@H](CN(C)C(=O)Nc1ccc3c(c1)OCO3)O2	/	/	7.5
CC(=NNC(=S)N1CCCCC1)c1cccc(C)n1	-0.1	-1.4	29.0
O=C(NCC1CCCCC1)c1cccnc1	3.5	43.4*	-3.0
COc1ccc(C(=O)Nc2ccc3c(c2)OC[C@H](C)NC[C@H](C)[C@H](OC)CN(C)C3=O)cc1	/	/	-3.3
CNC[C@@H]1Oc2ccc(NS(=O)(=O)c3cn(C)cn3)cc2C(=O)N([C@H](C)CO)C[C@H]1C	/	/	-3.4
Cc1ccsc1CN1CCC(C(=O)NCc2ccccc2Cl)CC1	-1.7	59.3*	1.2
O=C(C[C@H]1C[C@H]2c3cc(NC(=O)NC4CCCCC4)ccc3O[C@H]2[C@H](CO)O1)NCC(F)(F)F	/	/	-2.7
Brc1cccc(CNCC2CCCO2)c1 (stereo not drawn)	53.5*	5.3	1.9
C[C@H]1CCCCO[C@H](CN(C)Cc2ccc(C(F)(F)F)cc2)[C@@H](C)CN([C@@H](C)CO)C(=O)c2cc(NC(=O)CCC(F)(F)F)ccc2O1	/	/	-9.3
CC(=O)NC(C)c1cc(F)c2cccnc2c1O (stereo not drawn)	0.0	-1.2	74.5*
COc1cc(SC)ccc1C(=O)Nc1ccncc1	-1.6	31.2*	-6.1
C[C@@H]1CCCCO[C@H](CN(C)Cc2ccc(C(F)(F)F)cc2)[C@H](C)CN([C@@H](C)CO)C(=O)c2cc(NC(=O)NC3CCCCC3)ccc2O1	/	/	-8.7
C[C@@H]1CN([C@H](C)CO)C(=O)Cc2cc(NC(=O)Nc3ccc(F)cc3)ccc2O[C@@H]1CN(C)C(=O)Nc1ccc(F)cc1	/	/	-1.8
SMILES	CAL PDZ FP-1	CAL PDZ FP-2	ARNT TACC3 PPI
O=C(Nc1ccc2c(c1)[C@H]1C[C@H](CC(=O)N3CCCCC3)O[C@@H](CO)[C@H]1O2)c1cccnc1	/	/	-9.1
COc1ccc(CN(C)C[C@@H]2Oc3c(NS(=O)(=O)c4ccc(OC)cc4)cccc3C(=O)N([C@@H](C)CO)C[C@@H]2C)cc1	/	/	-5.7
CO[C@H]1CN(C)C(=O)c2cc(NC(=O)Nc3ccc(Cl)cc3)ccc2OC[C@H](C)N(C(=O)Nc2c(C)noc2C)C[C@H]1C	/	/	-5.1
c1ccc(-c2ccccc2OCCOCCN2CCc3ccccc3C2)cc1	-0.3	75.3*	1.9
COc1cccc(C(=O)Nc2cc(C(=O)NCc3ccc(C)cc3)ccc2N2CCC3(CC2)CC(c2ccccc2)=NO3)c1	-0.3	-10.4	-3.4
CCCNC(=O)[C@@H]1[C@@H](CO)[C@@H]2Cn3c(ccc(C4=CCCC4)c3=O)[C@@H]2N1C(=O)c1cnccn1	/	/	0.5
COc1ccc(CN(C(=O)c2ccco2)c2ccc(C)c(C)c2)cc1	-0.2	30.9*	5.5
